Experiment [1] concerns the target Heat shock protein HSP 90-beta (Homo sapiens) (UniProt P08238). Put plainly: Inhibition of HSP90-mediated antiapoptotic activity in human NCI-H526 cells assessed as increase in caspase-3 activity at 10 uM after 24 hrs by Western blot analysis. The format is cell-based.
Experiment [2] shares this target. The experiment in a line: Inhibition of HSP90-mediated antiapoptotic activity in human NCI-H526 cells assessed as induction of caspase-2 cleavage at 10 uM after 24 hrs by Western blot analysis. The format is cell-based. The method in brief: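 NCI-H526 cells at 60–70% confluence were exposed to drug or DMSO for 24 h. Lysed in 50 mM Tris pH 7.4, 150 mM NaCl, 1% NP-40, with protein measured by BCA. 20–100 µg run on SDS-PAGE and blotted to nitrocellulose. Probed with cleaved-protein antibodies and peroxidase secondary at 1:5,000, with β-actin as loading control.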

The target is the same in experiment [3]. Put plainly: Inhibition of HSP90-mediated antiapoptotic activity in human NCI-H526 cells assessed as subG1 accumulation at 2.5 uM after 72 hrs by propidium iodide staining-based flow cytometry. The format is cell-based. The method in brief:
(§1)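 SCLC cells treated for 72 h with graded doses. Mitochondrial membrane potential read by flow cytometry after JC-1 staining, with green-only emission indicating depolarization. Sub-G1 DNA content read after propidium iodide staining. CCCP used as positive control. n = 3 repeat experiments.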
(In flow cytometry, cells or beads pass a laser one at a time.)

Experiment [4] has the same target. Put plainly: Inhibition of HSP90-mediated antiapoptotic activity in human NCI-N417 cells assessed as subG1 accumulation at 5 uM after 72 hrs by propidium iodide staining-based flow cytometry. Particulars: NCI-H417. The format is cell-based. The method in brief:
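Asynchronously growing cells were treated with compound, stained with propidium iodide and analysed by flow cytometry. The read-out was the percentage of cells with sub-G1 DNA content.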

Experiment [5] has the same target. The experiment in a line: Inhibition of HSP90-mediated antiapoptotic activity in human NCI-H187 cells assessed as subG1 accumulation at 15 uM after 72 hrs by propidium iodide staining-based flow cytometry. The class given is cell-based. The procedure, abridged:
as §1

Experiment [6] shares this target. Put plainly: Inhibition of HSP90-mediated antiapoptotic activity in human NCI-H187 cells assessed as subG1 accumulation at 25 uM after 72 hrs by propidium iodide staining-based flow cytometry. The class given is cell-based. The procedure, abridged:
as §1

For experiment [7] the target is unchanged. Put plainly: Inhibition of HSP90-mediated antiapoptotic activity in human NCI-H526 cells assessed as induction of cell death at 10 uM after 72 hrs by propidium iodide staining-based flow cytometry in presence of broad-spectrum caspase inhibitor Boc-D-FMK. The method in brief: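 NCI-H526 cells pretreated for 3 h with Boc-D-FMK (100 µM), then exposed to 10 µM for 72 h. Flow cytometry after JC-1 staining for mitochondrial potential and after propidium iodide staining for DNA content. n = 3.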

Experiment [8] shares this target. Put plainly: Inhibition of HSP90-mediated antiapoptotic activity in human NCI-H526 cells assessed as induction of Akt degradation at 10 uM after 24 hrs by Western blot analysis. The class given is cell-based. Background: In western blotting, separated proteins are transferred to a membrane and probed.
For experiment [9] the target is unchanged. Put plainly: Inhibition of HSP90-mediated antiapoptotic activity in human NCI-H526 cells assessed as reduction in BAD phosphorylation at 10 uM after 24 hrs by Western blot analysis. The format is cell-based.
For experiment [10] the target is unchanged. The experiment in a line: Inhibition of HSP90-mediated antiapoptotic activity in human NCI-H526 cells assessed as reduction in BAD phosphorylation at 20 uM after 24 hrs by Western blot analysis. The class given is cell-based.
Experiment [11] shares this target. Put plainly: Inhibition of HSP90-mediated antiapoptotic activity in human NCI-H526 cells assessed as disruption of protein-Apaf-1 complex at 20 uM after 24 hrs by Western blot analysis. The format is cell-based. The method in brief:
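NCI-H526 cells treated for 24 h with vehicle or inhibitors (20 µM or 50 µM). Proteins isolated with Apaf-1-specific antibody and whole lysates analysed by western blot. n = 3.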

The target is the same in experiment [12]. The experiment in a line: Inhibition of HSP90-mediated antiapoptotic activity in human SKBR3 cells assessed as induction of cell growth arrest at 20 uM after 24 hrs by propidium iodide staining-based flow cytometry. Particulars: SK-BR-3.
Experiment [13] shares this target. Put plainly: Inhibition of HSP90-mediated antiapoptotic activity in human MCF7 cells assessed as induction of cell growth arrest at 100 uM after 24 hrs by propidium iodide staining-based flow cytometry.
Experiment [14] relates to SK-BR-3. The experiment in a line: Inhibition of HSP70-mediated antiapoptotic activity in human SKBR3 cells assessed as induction of PARP cleavage after 24 hrs by Western blot analysis. The format is cell-based. The procedure, abridged: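 SKBr3 cells were treated for 24 h. Lysates were probed by western blot for caspase-3 and PARP cleavage. Apaf-1 complexes were pulled down with Apaf-1 antibody (with control IgG) and immunoblotted.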

Structures are written as SMILES. Active and inactive are the calls of the source. No cut-off for these calls is given here.

Heat shock protein HSP 90-beta (Homo sapiens), sequence (P08238 whole entry): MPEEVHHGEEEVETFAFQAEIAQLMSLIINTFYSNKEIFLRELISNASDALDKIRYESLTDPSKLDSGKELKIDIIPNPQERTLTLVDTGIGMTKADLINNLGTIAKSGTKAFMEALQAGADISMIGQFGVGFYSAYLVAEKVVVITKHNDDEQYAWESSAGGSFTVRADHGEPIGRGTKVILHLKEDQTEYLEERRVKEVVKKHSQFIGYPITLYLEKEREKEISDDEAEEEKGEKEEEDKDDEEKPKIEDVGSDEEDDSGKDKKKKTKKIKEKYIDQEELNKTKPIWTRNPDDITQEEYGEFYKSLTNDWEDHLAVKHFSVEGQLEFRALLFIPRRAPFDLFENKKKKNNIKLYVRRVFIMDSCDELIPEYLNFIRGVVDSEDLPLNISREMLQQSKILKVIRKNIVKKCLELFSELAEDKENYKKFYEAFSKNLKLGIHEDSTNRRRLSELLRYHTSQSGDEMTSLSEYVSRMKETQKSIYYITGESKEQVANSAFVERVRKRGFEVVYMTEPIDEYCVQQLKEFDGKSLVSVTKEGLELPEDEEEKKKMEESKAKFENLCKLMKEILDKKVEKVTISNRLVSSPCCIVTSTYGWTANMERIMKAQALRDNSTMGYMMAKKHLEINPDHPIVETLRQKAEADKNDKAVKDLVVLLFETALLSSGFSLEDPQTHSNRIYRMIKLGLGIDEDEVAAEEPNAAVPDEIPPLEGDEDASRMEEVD

On to `O=CN1CC/C(=C/c2ccc3c(c2)OCO3)C1=O`, for which the outcome in experiment [1], in experiment [2], in experiment [3], in experiment [4], in [5] and in experiment [6] was inactive. The outcome in [7], in experiment [8], in experiment [9], in experiment [10], in [11] and in [12] was inactive. Further, the result in experiment [13] was Active. Besides, in experiment [14], the inhibition result is “Active”.
